# VIM-2 inhibitor – blocks Pseudomonas aeruginosa VIM-2 metallo-beta-lactamase. purified VIM-2, nitrocefin hydrolysis, epi-absorbance fluorescence. inhibition, % at 5.6 µM. AID 1527. 290,000 compounds, 0.89% hits;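 active = inhibition above the mean of all tested compounds plus 3 SD, cutoff set per screening run, cut at about 7.5% in these data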;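 note: red hydrolysis product quenches plate fluorescence so inhibitors raise well fluorescence; 0% = enzyme with DMSO and 100% = DMSO without enzyme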
# 697 NFkB inh – inhibitors of the PMA/ionomycin-induced NF-kB reporter in 697 B cells | AID 435022 | 697 B-cell NF-kB luciferase reporter, 16 h | inhibition, % at 4 µM | 330,000 compounds, 0.33% hits; in the data active = inhibition above about 35%
# IMP-1 inhibitor – blocks Pseudomonas aeruginosa IMP-1 metallo-beta-lactamase; purified IMP-1, nitrocefin hydrolysis, epi-absorbance fluorescence; inhibition, % at 5.6 µM; 290,000 compounds, 0.45% hits; AID 1556;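 active = inhibition above the mean plus 3 SD of all compounds in the same screening run, cut at about 4.5% in these data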;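 note: 0% = IMP-1 with DMSO and 100% = DMSO wells lacking enzyme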
#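 System: purified IMP-1; amount: IMP-1 0.2 nM before substrate addition; compound: single dose, 5.6 µM; times: 25 °C, 15 min preincubation, 25 min reaction; signal: Epi-absorbance via hydrolysed-nitrocefin quenching of white-plate fluorescence, 480/530 nm, EDTA stop; benchmarks: DMSO with and without IMP-1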
# Jurkat NFkB inh – inhibitors of the PMA/ionomycin-induced NF-kB reporter in Jurkat cells | 330,000 compounds, 0.53% hits | PMA/ionomycin-induced NF-kB luciferase reporter, luminescence | inhibition, % at 4 µM; in the data active = inhibition above about 50%
# aSyn UTR inh – MLPCN primary screen, SNCA 5' untranslated region; alpha-synuclein 5'UTR reporter, inhibitor activity; inhibition, % (tested at 7.5 µM); 300,000 compounds, 0.82% hits; AID 1813; in the data active = inhibition above about 60%;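 note: H4 neuroglioblastoma cells stably carrying SNCA 5'UTR luciferase fusion; 0% = DMSO wells and 100% = positive control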
# Mdm2 MdmX PPI – human Mdm2/MdmX binding inhibition; O15151+Q00987; SaOS-2 split-luciferase Mdm2/MdmX complementation, luminescence; inhibition, % at 8 µM; 330,000 compounds, 3% hits;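 active = inhibition of at least 50% at 8 µM in the primary screen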
# Target sequence (O15151 whole entry, looked up): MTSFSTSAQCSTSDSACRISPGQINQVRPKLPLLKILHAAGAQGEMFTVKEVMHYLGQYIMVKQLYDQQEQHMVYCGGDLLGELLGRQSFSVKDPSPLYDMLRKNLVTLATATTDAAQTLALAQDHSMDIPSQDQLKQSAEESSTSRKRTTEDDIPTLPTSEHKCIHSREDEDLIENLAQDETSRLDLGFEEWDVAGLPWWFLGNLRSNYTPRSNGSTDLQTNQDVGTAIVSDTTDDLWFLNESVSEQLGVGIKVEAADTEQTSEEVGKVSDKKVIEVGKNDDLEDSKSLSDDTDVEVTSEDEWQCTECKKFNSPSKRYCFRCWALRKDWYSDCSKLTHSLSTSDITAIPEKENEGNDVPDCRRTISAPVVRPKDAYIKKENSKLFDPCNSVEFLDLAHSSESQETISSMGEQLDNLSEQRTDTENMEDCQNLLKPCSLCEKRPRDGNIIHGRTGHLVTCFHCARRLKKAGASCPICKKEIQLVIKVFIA
# Target sequence (Q00987 whole entry, looked up): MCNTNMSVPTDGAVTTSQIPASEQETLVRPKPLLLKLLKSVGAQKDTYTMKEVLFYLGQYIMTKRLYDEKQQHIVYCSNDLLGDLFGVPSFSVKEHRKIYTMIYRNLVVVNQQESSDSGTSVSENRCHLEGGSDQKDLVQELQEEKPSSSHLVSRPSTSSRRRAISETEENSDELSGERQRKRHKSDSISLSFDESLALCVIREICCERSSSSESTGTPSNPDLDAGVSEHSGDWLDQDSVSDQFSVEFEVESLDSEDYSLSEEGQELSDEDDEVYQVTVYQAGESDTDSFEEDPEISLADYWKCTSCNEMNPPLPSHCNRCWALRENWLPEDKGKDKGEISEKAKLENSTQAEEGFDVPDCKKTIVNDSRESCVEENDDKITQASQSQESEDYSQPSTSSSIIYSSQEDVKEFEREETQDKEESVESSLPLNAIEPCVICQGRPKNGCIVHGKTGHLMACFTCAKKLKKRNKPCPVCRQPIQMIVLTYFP
# Mdm2-MdmX conf – human Mdm2/MdmX binding inhibition, confirmed; luminescent assay; AID 489028; shares compounds with Mdm2 MdmX PPI; inhibition, % at 8 µM; 10,000 compounds, 55% hits; in the data active = inhibition above about 40%
# FLuc counter – full-length luciferase inhibition in Mdm2/MdmX counter-screen | shares compounds with Mdm2 MdmX PPI | SaOS-2 full-length luciferase counterscreen, luminescence | inhibition, % at 8 µM | 6,200 compounds, 77% hits | AID 504607;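 active = mean inhibition at 8 µM reaching about 37%, which flags the compound as non-specific, limit read from the data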;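 note: p53-null SaOS-2 cells with luciferase driven by a doxycycline-inducible promoter; compound on cells about two nights before reading with doxycycline added after day one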
# The depositor's hits bear a star; nt = no result given. An excerpt weighted towards active compounds, which were near 4.7% of everything screened.
SMILES,VIM-2 inhibitor,697 NFkB inh,IMP-1 inhibitor,Jurkat NFkB inh,aSyn UTR inh,Mdm2 MdmX PPI,Mdm2-MdmX conf,others
Cc1cccc(N(CC(=O)NCC2CCCO2)C(=O)CCC(=O)Nc2nccs2)c1 (configuration not stated),1,8,-1,-2,1,14,nt,
COc1cccc(NC(=O)c2cc3c(=O)n4ccccc4nc3n(CC(C)C)c2=N)c1,-3,-8,-2,15,-20,74*,68*,FLuc counter=41*
Cn1c(C(=O)N2CCN(c3ccc(Cl)cc3)CC2)cc2c(=O)[nH]c3ccccc3c21,-3,-16,-4,4,-2,25,nt,
COc1ccc(Cn2c(=N)c(C(=O)NC3CCCCC3)cc3c(=O)n4ccccc4nc32)cc1,7,7,-1,41,20,30,nt,
C/C(=C\C(=O)c1ccccc1)Nc1ccc2c(c1)OCO2,-3,-45,-3,-69,-115,-110,nt,
COc1ccc(C2NC(=O)NC(C)=C2C(=O)OCC2CCCCC2)cc1OC (configuration not stated),-2,-14,-2,4,2,-3,nt,
Cc1cc(C)c(OCC(=O)Nc2ccc(S(=O)(=O)N3CCCC3)cc2)c(C)c1,nt,5,nt,15,37,19,nt,
Nc1nc(NC(=O)c2ccccc2)nn1-c1ccccc1,-3,-37,-3,-28,-71,-16,nt,
COC1=C(c2ccccc2)C(=O)c2ccccc2C1=O,-1,-4,-2,-8,-31,-13,nt,
CCc1ccc(CN(Cc2cccnc2)C(=O)/C=C/c2ccc(OC)cc2)cc1,-4,-13,-2,11,-61,19,nt,
COc1ccc(-c2cc3nc(C)c(CCC(=O)NCc4ccco4)c(C)n3n2)c(OC)c1,-3,28,-6,11,15,-5,nt,
COc1cc(C(CCN2CCCC(C)C2)c2c(OC)cc(OC)c3c(-c4ccccc4)cc(=O)oc23)cc(OC)c1OC (configuration not stated),nt,15,nt,16,17,82*,25,
Cc1ccc(S(=O)(=O)N(C)C)cc1NC(=O)CSc1nc2ncc(Cl)cc2[nH]1,nt,-3,nt,9,nt,3,nt,
Cc1cc(C)nc(-n2nc(C)cc2NC(=O)C(C)C)n1,2,-7,-4,0,22,19,nt,
Cc1cc(C)cc(C(=O)Nc2ccc(NC(=O)Cc3ccccc3)cc2)c1,-1,28,0,10,34,52*,10,
O=C(Cc1csc(Nc2nc(=S)[nH]c3ccccc23)n1)NCCCN1CCN(c2ccccc2F)CC1,-2,-4,-3,-12,92*,98*,32,
COC(=O)c1cn(C(=O)c2ccccc2Cl)c2ccccc12,-3,13,-2,19,-10,19,nt,
Cc1ccc(O)c(CNc2nccs2)c1,-1,2,-1,-3,-13,9,nt,
CNC(=O)c1ccc(NC(=O)C2CCN(c3ncnc4sc(C)c(C)c34)CC2)cc1,1,-16,-3,11,-5,62*,60*,FLuc counter=58*
O=[N+]([O-])c1ccc(-c2ccc(/C=N/Nc3nc(N4CCCCC4)nc(N4CCCCC4)n3)o2)cc1,-5,-1,-2,-2,36,77*,15,FLuc counter=75*
c1ccc(COc2ccccc2CNC23CC4CC(CC(C4)C2)C3)cc1,0,-30,0,2,-41,96*,70*,FLuc counter=59*
COC(=O)CC1COc2ccccc2N1S(=O)(=O)c1ccc(OC)cc1 (configuration not stated),-1,-27,-3,47,-23,55*,51*,FLuc counter=61*
C=CCc1cccc(C2Nc3ccccc3C(=O)N2O)c1O (configuration not stated),-4,-21,-3,-9,-19,72*,5,
CCOC(=O)C1=C(COC(=O)CCOc2ccccc2)NC(=O)NC1C (configuration not stated),nt,7,nt,-3,nt,20,nt,
C=C[C@@H]1c2cc(C)ccc2N(S(=O)(=O)c2ccc(C)cc2)[C@H](c2ccc(OC(C)=O)cc2)C1(C#N)C#N,nt,11,nt,29,nt,72*,65*,FLuc counter=72*
SMILES,VIM-2 inhibitor,697 NFkB inh,IMP-1 inhibitor,Jurkat NFkB inh,aSyn UTR inh,Mdm2 MdmX PPI,Mdm2-MdmX conf,others
Cc1ccc(Nc2nnc(SCc3nc4ccccc4c(=O)[nH]3)s2)cc1,1,21,-1,-6,15,66*,40*,FLuc counter=17
CCN1CCN(CCCNC(=O)c2ccc(/C=C3/Sc4ccccc4N(Cc4ccccc4F)C3=O)cc2)CC1,-3,-15,-2,-21,-1,94*,74*,FLuc counter=24
Clc1ccc(N2COC3c4cccc5cccc(c45)C32)cc1 (configuration not stated),-4,-19,1,-13,-17,1,nt,
Cc1ccsc1CNc1ncnc2ccc(-c3c(C)noc3C)cc12,nt,24,nt,-7,nt,94*,69*,FLuc counter=52*
O=C(Nc1ccc(N2CCN(C(=O)c3ccccc3F)CC2)cc1)c1cncc(Br)c1,-1,-28,2,20,-74,63*,62*,FLuc counter=21
Cc1ccc(-c2csc3ncnc(N4CCN(S(=O)(=O)c5cccs5)CC4)c23)cc1,nt,12,nt,-14,nt,51*,18,
O=C(N/N=C1/C(=O)c2cccc3cccc1c23)c1ccc(Cl)cc1,-5,1,0,4,19,59*,-2,
CCc1ccc(S(=O)(=O)Nc2cc3c(cc2C)n(C)c(=O)n3C)cc1,-2,-37,-2,45,-92,58*,55*,FLuc counter=60*
CCN1CCN(c2nc3ccccc3n3cnnc23)CC1,1,19,-1,-1,18,1,nt,
Cn1cccc1/C=N/NC(=O)c1cc2ccccc2cc1O,-3,-20,-2,8,-82,10,nt,
COc1cc(CCC(=O)N2CCN(c3ncccn3)CC2)cc(OC)c1OC,-1,6,-6,8,-1,5,nt,
O=C(NCc1ccc(Cl)cc1)c1cccnc1,-3,11,-3,6,0,2,nt,
COc1ccc(C2=NS(=O)(=O)N(C)C(C(=O)Nc3ccc(C)cc3)=C2)cc1,-4,-12,-2,-6,-15,-11,nt,
O=C(CS(=O)c1ccc(C(F)(F)F)cc1[N+](=O)[O-])Oc1ccccc1 (configuration not stated),1,-19,0,-39,17,52*,24,
CC1(C)CC(=O)C=C(c2cccc3c2sc2ccccc23)C1,nt,-10,nt,-22,nt,-39,nt,
CC(C)=NOc1cc(NC(=O)CCl)cc([N+](=O)[O-])c1,-4,2,-2,16,-6,95*,70*,FLuc counter=56*
O=C(N/N=C/C(Br)=C\c1ccccc1)c1cccs1,0,-182,-1,-74,-318,-111,nt,
CCOCCCNC(=O)Cn1cnc2c(cnn2-c2ccc(C)c(C)c2)c1=O,-1,-12,4,1,-25,12,nt,
CN(C)C=NC(=O)c1[nH]c2ccc(Cl)cc2c1-c1ccccc1,-1,-6,-4,6,34,80*,35,
